Test results: ChEMBL document CHEMBL3124870, “Discovery and characterization of potent thiazoles versus methicillin- and vancomycin-resistant Staphylococcus aureus” (J Med Chem, 2014)
Values after ≈ are worked out from the molar mass of the structure shown.

Assays:
[1] = system: Staphylococcus aureus; experiment: Antibacterial activity against methicillin-resistant Staphylococcus aureus NRS119 assessed as inhibition of visible growth by broth microdilution method; assay type: functional
[2] = system: Staphylococcus aureus; experiment: Antibacterial activity against methicillin-resistant Staphylococcus aureus USA1100 assessed as inhibition of visible growth by broth microdilution method; assay type: functional
[3] = system: Staphylococcus aureus; experiment: Antibacterial activity against methicillin-resistant Staphylococcus aureus USA100 assessed as inhibition of visible growth by broth microdilution method; assay type: functional
[4] = system: Staphylococcus aureus; experiment: Antibacterial activity against methicillin-resistant Staphylococcus aureus USA500 assessed as inhibition of visible growth by broth microdilution method; assay type: functional
[5] = system: Staphylococcus aureus; experiment: Antibacterial activity against methicillin-resistant Staphylococcus aureus ATCC 43300 assessed as inhibition of visible growth by broth microdilution method; assay type: functional
[6] = system: Staphylococcus aureus; experiment: Antibacterial activity against vancomycin-intermediate Staphylococcus aureus HIP07256 assessed as inhibition of visible growth by broth microdilution method; assay type: functional
[7] = system: HeLa; experiment: Cytotoxicity against human HeLa cells assessed as cell viability at 11 ug/ml by MTS assay; assay type: cell-based
[8] = system: Staphylococcus aureus; experiment: Antibacterial activity against methicillin-resistant Staphylococcus aureus USA800 assessed as inhibition of visible growth by broth microdilution method; assay type: functional
[9] = system: Staphylococcus aureus; experiment: Antibacterial activity against methicillin-resistant Staphylococcus aureus NRS107 assessed as inhibition of visible growth by broth microdilution method; assay type: functional
[10] = system: Staphylococcus aureus; experiment: Antibacterial activity against vancomycin-resistant Staphylococcus aureus assessed as inhibition of visible growth by broth microdilution method; assay type: functional
[11] = system: Staphylococcus aureus; experiment: Antibacterial activity against methicillin-resistant Staphylococcus aureus NRS194 assessed as inhibition of visible growth by broth microdilution method; assay type: functional
[12] = system: Staphylococcus aureus; experiment: Antibacterial activity against methicillin-resistant Staphylococcus aureus NRS108 assessed as inhibition of visible growth by broth microdilution method; assay type: functional
[13] = system: Staphylococcus aureus; experiment: Antibacterial activity against methicillin-resistant Staphylococcus aureus USA200 assessed as inhibition of visible growth by broth microdilution method; assay type: functional
[14] = system: Staphylococcus aureus; experiment: Antibacterial activity against vancomycin-intermediate Staphylococcus aureus ATCC 700699 assessed as inhibition of visible growth by broth microdilution method; assay type: functional
[15] = system: Staphylococcus aureus; experiment: Antibacterial activity against vancomycin-intermediate Staphylococcus aureus LIM 3 assessed as inhibition of visible growth by broth microdilution method; assay type: functional
[16] = system: Staphylococcus aureus; experiment: Antibacterial activity against methicillin-resistant Staphylococcus aureus USA400 assessed as inhibition of visible growth by broth microdilution method; assay type: functional
[17] = system: Staphylococcus aureus; experiment: Antibacterial activity against methicillin-resistant Staphylococcus aureus USA300 assessed as inhibition of visible growth by broth microdilution method; assay type: functional
[18] = system: Staphylococcus aureus; experiment: Antibacterial activity against methicillin-resistant Staphylococcus aureus USA700 assessed as inhibition of visible growth by broth microdilution method; assay type: functional
[19] = system: Staphylococcus aureus; experiment: Antibacterial activity against methicillin-resistant Staphylococcus aureus USA1000 assessed as inhibition of visible growth by broth microdilution method; assay type: functional
[20] = system: Staphylococcus aureus; experiment: Bactericidal activity against methicillin-resistant Staphylococcus aureus USA300 assessed as time required to complete elimination of bacteria by 3-log10 by time-kill assay; assay type: functional
Procedure, shortened: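 Viable counts (CFU) followed over a 12-hour window; endpoint is a 3-log10 fall in CFU.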

[21] = Aqueous solubility of compound in phosphate buffer assessed as solubility limit after 2 hrs by turbidity analysis; assay type: physicochemical

Row | Structure (SMILES) | MIC [1] [µg/mL] | MIC [2] [µg/mL] | MIC [3] [µg/mL] | MIC [4] [µg/mL] | MIC [5] [µg/mL] | MIC [6] [µg/mL] | Activity [7] | MIC [8] [µg/mL] | MIC [9] [µg/mL] | MIC [10] [µg/mL] | MIC [11] [µg/mL] | MIC [12] [µg/mL] | MIC [13] [µg/mL] | MIC [14] [µg/mL] | MIC [15] [µg/mL] | MIC [16] [µg/mL] | MIC [17] [µg/mL] | MIC [18] [µg/mL] | MIC [19] [µg/mL] | Time [20] [h] | also measured
1 | C/C(=N\NC(=N)N)c1sc(-c2ccc(C(C)(C)C)cc2)nc1C | 1.9 (≈ 5.77 µM) | 1.9 (≈ 5.77 µM) | 1.3 (≈ 3.95 µM) | 1.3 (≈ 3.95 µM) | 1.9 (≈ 5.77 µM) | 1.9 (≈ 5.77 µM) | Non-toxic | 1.3 (≈ 3.95 µM) | 1 (≈ 3.04 µM) | 1.6 (≈ 4.86 µM) | 2.6 (≈ 7.89 µM) | 1.9 (≈ 5.77 µM) | 2.6 (≈ 7.89 µM) | 1.6 (≈ 4.86 µM) | 1.6 (≈ 4.86 µM) | 1.9 (≈ 5.77 µM) | 1.3 (≈ 3.95 µM) | – | – | – | –
2 | C/C(=N\NC(=N)N)c1sc(-c2ccc3ccccc3c2)nc1C | 3.8 (≈ 11.7 µM) | – | – | 2.6 (≈ 8.04 µM) | 3.8 (≈ 11.7 µM) | 2.6 (≈ 8.04 µM) | Non-toxic | – | 1.9 (≈ 5.87 µM) | – | 1.9 (≈ 5.87 µM) | 1.9 (≈ 5.87 µM) | 2.6 (≈ 8.04 µM) | 3.2 (≈ 9.89 µM) | – | – | – | 2.6 (≈ 8.04 µM) | – | – | –
3 | C/C(=N\NC(=N)N)c1sc(-c2ccc(C3=CCCCC3)cc2)nc1C | 0.6 (≈ 1.7 µM) | – | 1 (≈ 2.83 µM) | 1 (≈ 2.83 µM) | 1.2 (≈ 3.39 µM) | 0.8 (≈ 2.26 µM) | Non-toxic | 0.8 (≈ 2.26 µM) | 0.6 (≈ 1.7 µM) | 1.2 (≈ 3.39 µM) | 0.8 (≈ 2.26 µM) | 1.7 (≈ 4.81 µM) | 1 (≈ 2.83 µM) | 0.5 (≈ 1.41 µM) | 0.8 (≈ 2.26 µM) | – | 1.2 (≈ 3.39 µM) | 1.2 (≈ 3.39 µM) | 0.8 (≈ 2.26 µM) | – | –
4 | C/C(=N\NC(=N)N)c1sc(-c2ccc(C3CCCCC3)cc2)nc1C | 0.7 (≈ 1.97 µM) | 0.7 (≈ 1.97 µM) | 0.7 (≈ 1.97 µM) | 0.9 (≈ 2.53 µM) | 1.5 (≈ 4.22 µM) | 0.7 (≈ 1.97 µM) | Non-toxic | 0.7 (≈ 1.97 µM) | 0.6 (≈ 1.69 µM) | 1.5 (≈ 4.22 µM) | 0.7 (≈ 1.97 µM) | 1.5 (≈ 4.22 µM) | 1.2 (≈ 3.38 µM) | 0.7 (≈ 1.97 µM) | 0.5 (≈ 1.41 µM) | 0.7 (≈ 1.97 µM) | 0.7 (≈ 1.97 µM) | 1.5 (≈ 4.22 µM) | 0.9 (≈ 2.53 µM) | 6 | –
5 | COC(=O)[C@H]1[C@H]2C[C@@H]3c4[nH]c5cc(OC)ccc5c4CCN3C[C@H]2C[C@@H](OC(=O)c2cc(OC)c(OC)c(OC)c2)[C@@H]1OC [RESERPINE] | – | – | – | – | – | – | – | – | – | – | – | – | – | – | – | – | – | – | – | – | solubility kinetic at 2 h [21]: 31.3 µM (≈ 19.1 µg/mL)
6 | CN[C@H](CC(C)C)C(=O)N[C@H]1C(=O)N[C@@H](CC(N)=O)C(=O)N[C@H]2C(=O)N[C@H]3C(=O)N[C@H](C(=O)N[C@H](C(=O)O)c4cc(O)cc(O)c4-c4cc3ccc4O)[C@H](O)c3ccc(c(Cl)c3)Oc3cc2cc(c3O[C@@H]2O[C@H](CO)[C@@H](O)[C@H](O)[C@H]2O[C@H]2C[C@](C)(N)[C@H](O)[C@H](C)O2)Oc2ccc(cc2Cl)[C@H]1O [VANCOMYCIN] | – | – | – | – | – | – | – | – | – | – | – | – | 0.4 (≈ 0.276 µM) | – | – | – | – | – | – | 12 | –
